Experimental data collected from several papers.
Organism: Staphylococcus aureus
Effect on: microbial growth

`C/C=C(\C)c1cc(OC(=O)c2c(O)c(C)c(O)c(Cl)c2/C(C)=C/C)c(C)c(O)c1C(=O)O` has an MIC of 64 µg/mL (broth dilution; MRSA).
`C=CCn1c(-c2ccc([N+](=O)[O-])cc2)nc2ccc(C)cc21` gave an MIC of 32 µg/mL (broth dilution; ATCC29213 MSSA).
`NCCCC[C@H](N)C(=O)Nc1ccc(-n2nc(C(F)(F)F)cc2-c2ccc3c(ccc4ccccc43)c2)cc1` gave an MIC of 4 µg/mL (broth dilution; ATCC29213; 24 h).
With `O=[N+]([O-])c1cnc2ccccc2c1O` the MIC was over 128 µg/mL.
For `C=CC(=O)Nc1cccc(Oc2nc(Nc3ccc(N4CCN(C)CC4)cc3OC)ncc2Cl)c1`, the MIC was over 30 µM (NCTC8325).
With `CCC1(C)CC(OC(=O)CSc2nnc(N)[nH]2)C2(C)C(C)CCC3(CCC(=O)C32)C(C)C1O` (stereo not shown) the MIC was 0.5 µg/mL.
With `C/C=C(\C)c1cc(O)c(C)c(OC(=O)c2c(C)cc(O)c(Cl)c2O)c1` the MIC was 8 µg/mL (broth dilution; ATCC29213).
With `CC(=O)NC[C@H]1CN(c2ccc(N3CCOCC3)c(F)c2)C(=O)O1` the MIC was 2 µg/mL (broth dilution; MRSA NRS123 USA400; drug-resistant strain).
The MIC of `CNC(=O)CN1CCC(Oc2cc3c(Nc4cccc(Cl)c4F)ncnc3cc2OC)CC1` is reported as over 30 µM (NCTC8325).
The MIC of `O=C1NN=C(N=Cc2ccccc2)C1=NNn1c(-c2ccccc2)nc2ccccc2c1=O` is reported as 57.1 µM (broth dilution; 24 h).
The MIC of `Cc1ccc2nc(-c3ccccc3Cl)[nH]c2c1` is reported as 64 µg/mL (broth dilution; ATCC29213 MSSA).
`O=C(O)CN1C(=O)/C(=C/c2ccc(-c3ccc(N(c4ccccc4)c4ccccc4)cc3)c3ccccc23)SC1=S` gave an MIC of 1000 µg/mL (broth dilution; ATCC25923).
With `CC1=NN(CNc2c(O)c(S(=O)(=O)O)cc3ccccc23)C(=O)C1=NNn1c(-c2ccccc2)nc2ccccc2c1=O` the MIC was 83.7 µM (broth dilution; 24 h).
The MIC of `Cc1cccc(NCc2ccc(Oc3ccccn3)cc2)c1` is reported as over 6.2 µg/mL.
`C[n+]1c(/C=C/c2c[nH]c3ccccc23)cc(/C=C2\Sc3ccccc3N2CCCN2CCOCC2)c2ccccc21.[I-]` has an MIC of 8 µg/mL (broth dilution; ATCCBAA44).
The MIC of `Clc1cccc(NCc2ccc(Oc3ccccn3)cc2)c1` is reported as 1.8 µg/mL.
`COc1c(C)c(OC)c2c(c1C)OC(c1ccccc1)CC2=O` (stereo not shown) gave an MIC of 5000 µg/mL (broth dilution; ATCC25923).
`Oc1ccccc1-c1nc2ccccc2[nH]1` has an MIC of 256 µg/mL (broth dilution; ATCC29213 MSSA).
The MIC of `C=CCOc1c(C)c(O)c(C(=O)/C=C/c2ccccc2)c(OC)c1C` is reported as over 5000 µg/mL (broth dilution; ATCC25923).
The MIC of `c1cncc(CN2CCC(n3ncc4c(N5CCOCC5)nc(-c5ccc6[nH]ccc6c5)nc43)CC2)c1` is reported as over 30 µM (NCTC8325).
`Cc1ccc2nc(-c3cccc([N+](=O)[O-])c3)[nH]c2c1` has an MIC of 64 µg/mL (broth dilution; ATCC29213 MSSA).
With `O=C(CCCCCCCC[P+](c1ccccc1)(c1ccccc1)c1ccccc1)Nc1ccc(O)c(O)c1.[Br-]` the MIC was over 32 µg/mL (broth dilution; ATCC43300 MRSA; 18 h).
The MIC of `CN[C@H](CC(C)C)C(=O)N[C@H]1C(=O)N[C@@H](CC(N)=O)C(=O)N[C@H]2C(=O)N[C@H]3C(=O)N[C@H](C(=O)N[C@H](C(=O)O)c4cc(O)cc(O)c4-c4cc3ccc4O)[C@H](O)c3ccc(c(Cl)c3)Oc3cc2cc(c3O[C@@H]2O[C@H](CO)[C@@H](O)[C@H](O)[C@H]2O[C@H]2C[C@](C)(N)[C@H](O)[C@H](C)O2)Oc2ccc(cc2Cl)[C@H]1O` is reported as 1 µg/mL (broth dilution; 6917).
With `Cc1cc(C#N)ccc1C(=O)Nc1ccc(C(=O)N[C@@H](CC(N)=O)C(=O)Nc2ccc(C(=O)Nc3ccc(C(=O)Nc4ccc(C(=O)O)cc4)c(O)c3OC(C)C)cc2)cc1` the MIC was 64 µg/mL (ATCC29213).
The MIC of `O=C(Nc1ccc(Cl)c(C(F)(F)F)c1)Nc1cccc2c1OC(F)(F)O2` is reported as 0.5 µM (NCTC8325).
For `Cn1c(SCc2ccc(Cl)cc2)nnc1-c1cncc(C#Cc2ccccc2)c1`, the MIC was at least 20 µg/mL (MRSA; drug-resistant strain).
`CC(C)Oc1c(NC(=O)c2ccc(NC(=O)[C@H](CC(N)=O)NC(=O)c3ccc(NC(=O)c4ccc(C#N)cc4)cc3)cc2)ccc(C(=O)O)c1O` gave an MIC of over 64 µg/mL (ATCC29213).
`CNc1cccc2cc(C(=O)NCCc3cccc(C(=O)O)c3)c(=O)[nH]c12` gave an MIC of over 64 µg/mL (ATCC29213).
`O=C(Nc1ncc([N+](=O)[O-])s1)C1CCCCC1` gave an MIC of 125 µM (broth dilution; MRSA).
With `Oc1ccc(-c2nc(-c3ccc(F)cc3)c(-c3ccncc3)[nH]2)cc1` the MIC was over 30 µM (NCTC8325).
The MIC of `CC(C)Oc1c(NC(=O)c2ccc(NC(=O)[C@H](CC(N)=O)NC(=O)c3ccc(NC(=O)c4ccc(N)cc4)cc3)cc2)ccc(C(=O)Nc2ccc(C(=O)O)cc2)c1O` is reported as over 64 µg/mL (ATCC29213).
`O=C(Nc1ccc(F)c(F)c1)c1cc(Cl)ccc1O` has an MIC of 0.44 µg/mL (broth dilution; ATCC29213).
The MIC of `O=[N+]([O-])c1ccc(-c2nc3ccccc3[nH]2)cc1` is reported as 128 µg/mL (broth dilution; ATCC29213 MSSA).
The MIC of `CSc1nc2nnnc(O)c2s1` is reported as over 128 µg/mL.
`Cn1cc(NC(=O)C(CC(N)=O)NC(=O)c2ccc(NC(=O)c3ccc(C#N)cc3)cc2)cc1-c1nc2ccc(C(=O)Nc3ccc(C(=O)O)cc3)c(O)c2[nH]1` (stereo not shown) gave an MIC of over 64 µg/mL (ATCC29213).
The MIC of `NC[C@@H]1O[C@H](O[C@H]2[C@@H](O)[C@H](O[C@@H]3[C@@H](O)[C@H](N)C[C@H](N)[C@H]3O[C@H]3O[C@H](CN)[C@@H](O)[C@H](O)[C@H]3N)O[C@@H]2CO)[C@H](N)[C@@H](O)[C@@H]1O` is reported as 5 µg/mL (USA300).
`O=C(O)CN1C(=O)/C(=C/c2ccc(-c3ccc(N(c4ccccc4)c4ccccc4)cc3)cc2)NC1=S` has an MIC of 3.9 µg/mL (broth dilution; ATCC25923).
For `C/C=C(\C)c1cc(OC(=O)c2c(C)c(Cl)c(O)c(Cl)c2O)c(C)c(O)c1C(=O)O`, the MIC was 64 µg/mL (broth dilution; MRSA).
With `Cc1ccc2nc(-c3c4ccccc4cc4ccccc34)[nH]c2c1` the MIC was 64 µg/mL (broth dilution; ATCC29213 MSSA).
`CO[C@H]1C[C@@H]2CC[C@@H](C)[C@@](O)(O2)C(=O)C(=O)N2CCCC[C@H]2C(=O)O[C@H]([C@H](C)C[C@@H]2CC[C@@H](OCCO)[C@H](OC)C2)CC(=O)[C@H](C)/C=C(\C)[C@@H](O)[C@@H](OC)C(=O)[C@H](C)C[C@H](C)/C=C/C=C/C=C/1C` has an MIC of over 30 µM (NCTC8325).
`Cc1ccc2cccc(C(=O)O)c2c1` gave an MIC of over 128 µg/mL.
`C[C@@H](O)[C@H]1C(=O)N2C(C(=O)O)=C(S[C@@H]3CN[C@H](C(=O)N(C)C)C3)[C@H](C)[C@H]12` has an MIC of 0.0625 µg/mL (broth dilution; 24 h).
`CN[C@H](CC(C)C)C(=O)N[C@H]1C(=O)N[C@@H](CC(N)=O)C(=O)N[C@H]2C(=O)N[C@H]3C(=O)N[C@H](C(=O)N[C@H](C(=O)O)c4cc(O)cc(O)c4-c4cc3ccc4O)[C@H](O)c3ccc(c(Cl)c3)Oc3cc2cc(c3O[C@@H]2O[C@H](CO)[C@@H](O)[C@H](O)[C@H]2O[C@H]2C[C@](C)(N)[C@H](O)[C@H](C)O2)Oc2ccc(cc2Cl)[C@H]1O` has an MIC of 0.49 µg/mL (broth dilution; ATCC6538).
`C/C=C(\C)c1cc(O)c(C)c(OC(=O)c2c(C)c(Cl)c(O)c(Cl)c2O)c1` gave an MIC of 4 µg/mL (broth dilution; CCARM3090).
The MIC of `CN(C)[C@@H]1C(O)=C(C(N)=O)C(=O)[C@@]2(O)C(O)=C3C(=O)c4c(O)cccc4[C@@](C)(O)[C@H]3C[C@@H]12` is reported as at most 0.1 µM (129; clinical isolate).
The MIC of `Nc1nccc(Oc2ccc(NC(=O)c3c[nH]cc(-c4ccc(F)cc4)c3=O)cc2F)c1Cl` is reported as over 30 µM (NCTC8325).
For `CC(C)(O/N=C(\C(=O)N[C@@H]1C(=O)N2C(C(=O)[O-])=C(C[n+]3ccccc3)CS[C@H]12)c1csc(N)n1)C(=O)O`, the MIC was 1 µg/mL (broth dilution; ATCC25923; 18 h).
`Cc1ccc(C)n1-c1ccc(-c2nnco2)cc1` has an MIC of 2 µg/mL (broth dilution; ATCC11632; 18 h).
For `O=C1NC(=S)S/C1=C\c1c2ccccc2c(-c2ccc(N(c3ccccc3)c3ccccc3)cc2)c2ccccc12`, the MIC was over 1000 µg/mL (broth dilution; ATCC43300).
For `CC(C)Oc1c(NC(=O)c2ccc(NC(=O)[C@H](CC(N)=O)NC(=O)c3ccc(NC(=O)c4ccc(C#N)cc4)cc3)cc2)ccc(C(=O)N[C@@H]2CONC2=O)c1O`, the MIC was over 64 µg/mL (ATCC29213).
For `COc1cccc(OC)c1C(=O)N[C@@H]1C(=O)N2[C@@H]1SC(C)(C)[C@@H]2C(=O)O`, the MIC was 6.25 µM (147; clinical isolate).
`COc1ccc(-c2nc3ccc(C)cc3[nH]2)cc1O` has an MIC of 64 µg/mL (broth dilution; ATCC29213 MSSA).
`O=C(Nc1ccc(OC(F)(F)F)cc1)c1sccc1NCc1ccnc2ccccc12` has an MIC of over 30 µM (NCTC8325).
For `CSc1ccc(-c2nc3ccc(C)cc3[nH]2)cc1`, the MIC was 16 µg/mL (broth dilution; ATCC29213 MSSA).
For `O=C(O)CN1C(=O)/C(=C/c2c3ccccc3c(-c3ccc(N(c4ccccc4)c4ccccc4)cc3)c3ccccc23)SC1=S`, the MIC was over 1000 µg/mL (broth dilution; ATCC6538).
The MIC of `C[C@@H](O)[C@H]1C(=O)N2C(C(=O)O)=C(SCCN=CN)C[C@H]12` is reported as 8 µM (broth dilution; KCTC1621; 16 h).
The MIC of `CC(C)Oc1c(NC(=O)c2ccc(NC(=O)[C@H](CC(N)=O)NC(=O)c3ccc(C#Cc4ccc(C#N)cc4)cc3)cc2)ccc(C(=O)Nc2ccc(C(=O)O)cc2)c1O` is reported as at most 0.03 µg/mL (ATCC29213).
For `Cc1cc(C)n(C(=O)c2ccc(-n3c(C)ccc3C)cc2)n1`, the MIC was 125 µg/mL (broth dilution; ATCC11632; 18 h).
